The term MIC denotes the lowest concentration that inhibits growth of the organism. A lower MIC goes with inhibition by little substance.

From ChEMBL document CHEMBL4477218 (J Med Chem, 2016) come the findings set out here.

Assay type in all cases: functional
Experiment [1] relates to Staphylococcus aureus. Kind of experiment: Antibacterial activity against TMP/methicillin-resistant Staphylococcus aureus harboring DHFR H30N/F98Y double mutant after 18 hrs by CLSI M100-S16 method. The procedure, abridged: (§1)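 Broth microdilution per CLSI guideline in Isosensitest broth, final inoculum 5 x 10^5 CFU/mL, 18 h at 37 °C. Growth read at A600. MIC taken as the lowest inhibitor concentration visually inhibiting growth, confirmed colorimetrically with Presto Blue. Isosensitest broth with 10 µg/mL thymidine used to check off-target antibacterial activity. Mutant strains were selected on agar containing 6x MIC of an earlier propargyl-linked antifolate and sequenced.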

The test system of experiment [2] is Staphylococcus aureus. Kind of experiment: Antibacterial activity against TMP/methicillin-resistant Staphylococcus aureus harboring DHFR H30N mutant after 18 hrs by CLSI M100-S16 method. The procedure, abridged:
as §1

Experiment [3] relates to Staphylococcus aureus. The experiment can be described thus: Antibacterial activity against TMP/methicillin-resistant Staphylococcus aureus harboring DHFR H149R mutant after 18 hrs by CLSI M100-S16 method. The procedure, abridged:
as §1

Experiment [4] concerns Staphylococcus aureus. Kind of experiment: Antibacterial activity against TMP/methicillin-resistant Staphylococcus aureus harboring DHFR F98Y mutant after 18 hrs by CLSI M100-S16 method. The procedure, abridged:
as §1

Experiment [5] has as its system Staphylococcus aureus. The experiment can be described thus: Antibacterial activity against TMP/methicillin-resistant Staphylococcus aureus ATCC 43300 after 18 hrs by CLSI M100-S16 method. To be noted: ATCC 43300, 18 h. The procedure, abridged:
as §1

Experiment [6] has as its system Staphylococcus aureus. Kind of experiment: Antibacterial activity against TMP/methicillin-resistant Staphylococcus aureus harboring DHFR F98Y/H149R double mutant after 18 hrs by CLSI M100-S16 method. The procedure, abridged: as §1

In brackets after ≈: the same amount, converted by molar mass.

As to `CCc1nc(N)nc(N)c1C#CC(C)c1cc(OC)cc(-c2ccncc2)c1` (centres undefined), the MIC in the experiment with Staphylococcus aureus [1] turned out to be 20 µg/mL (≈ 53.6 µM); in the experiment with Staphylococcus aureus [2], 2.5 µg/mL (≈ 6.69 µM); with Staphylococcus aureus [3], 2.5 µg/mL (≈ 6.69 µM); in the experiment on Staphylococcus aureus [4] it was 2.5 µg/mL (≈ 6.69 µM); in the experiment with Staphylococcus aureus [5], 0.0781 µg/mL (≈ 0.209 µM); against Staphylococcus aureus [6], 80 µg/mL (≈ 214 µM).
Regarding `CCc1nc(N)nc(N)c1C#CC(C)c1cc(-c2ccncc2)ccc1OC` (centres undefined), the MIC in the experiment on Staphylococcus aureus [1] came to 20 µg/mL (≈ 53.6 µM); with Staphylococcus aureus [2], 2.5 µg/mL (≈ 6.69 µM); against Staphylococcus aureus [3], 2.5 µg/mL (≈ 6.69 µM); with Staphylococcus aureus [4] it was 2.5 µg/mL (≈ 6.69 µM); with Staphylococcus aureus [5], 0.625 µg/mL (≈ 1.67 µM); against Staphylococcus aureus [6], 40 µg/mL (≈ 107 µM).
On to `CCc1nc(N)nc(N)c1C#CCc1cc(-c2ccc(C(=O)O)cc2)ccc1OC`, for which the MIC in the experiment on Staphylococcus aureus [1] is 6.25 µg/mL (≈ 15.5 µM); in the experiment on Staphylococcus aureus [2], 0.156 µg/mL (≈ 0.388 µM); against Staphylococcus aureus [3], 0.156 µg/mL (≈ 0.389 µM); in the experiment on Staphylococcus aureus [4], 0.156 µg/mL (≈ 0.388 µM); against Staphylococcus aureus [5] it was 0.0195 µg/mL (≈ 0.0485 µM); in the experiment on Staphylococcus aureus [6], above 50 µg/mL.
Consider `CCc1nc(N)nc(N)c1C#C[C@H](C)c1cc(OC)cc(-c2ccc(C(=O)O)cc2)c1`, for which the MIC is 0.0391 µg/mL (≈ 0.0939 µM) with Staphylococcus aureus [3], 0.0781 µg/mL (≈ 0.188 µM) against Staphylococcus aureus [4], 0.0098 µg/mL (≈ 0.0235 µM) against Staphylococcus aureus [5] and 2.5 µg/mL (≈ 6 µM) in the experiment on Staphylococcus aureus [6].
Take `CCc1nc(N)nc(N)c1C#C[C@@H](C)c1cc(OC)cc(-c2ccc(C(=O)O)cc2)c1`: the MIC in the experiment with Staphylococcus aureus [1] was 1.25 µg/mL (≈ 3 µM); in the experiment on Staphylococcus aureus [2] it was 0.0781 µg/mL (≈ 0.188 µM); in the experiment with Staphylococcus aureus [3], 0.0781 µg/mL (≈ 0.188 µM); in the experiment on Staphylococcus aureus [5], 0.0098 µg/mL (≈ 0.0235 µM); against Staphylococcus aureus [6], 1.25 µg/mL (≈ 3 µM).
Take `CCc1nc(N)nc(N)c1C#CCc1cc(OC)cc(-c2ccc(C(=O)O)cc2)c1`: the MIC with Staphylococcus aureus [1] was found to be 5 µg/mL (≈ 12.4 µM); against Staphylococcus aureus [2], 0.156 µg/mL (≈ 0.388 µM); against Staphylococcus aureus [3], 0.156 µg/mL (≈ 0.388 µM); against Staphylococcus aureus [4], 0.156 µg/mL (≈ 0.388 µM); in the experiment on Staphylococcus aureus [5] it was 0.0195 µg/mL (≈ 0.0485 µM); in the experiment with Staphylococcus aureus [6] it was 10 µg/mL (≈ 24.8 µM).
On to `CCc1nc(N)nc(N)c1C#C[C@H](C)c1cc(-c2ccc(C(=O)O)cc2)ccc1OC`, for which the MIC against Staphylococcus aureus [1] was above 40 µg/mL; in the experiment on Staphylococcus aureus [2], 0.156 µg/mL (≈ 0.375 µM); against Staphylococcus aureus [3] it was 0.0781 µg/mL (≈ 0.188 µM); in the experiment on Staphylococcus aureus [4] it was 0.156 µg/mL (≈ 0.375 µM); against Staphylococcus aureus [5] it was 0.0391 µg/mL (≈ 0.0939 µM); against Staphylococcus aureus [6], above 40 µg/mL.
On to `CCc1nc(N)nc(N)c1C#C[C@H](C)c1cc2c(c(-c3ccncc3)c1)OCO2`, for which the MIC is 20 µg/mL (≈ 51.6 µM) in the experiment with Staphylococcus aureus [1]; 2.5 µg/mL (≈ 6.45 µM) with Staphylococcus aureus [2]; 2.5 µg/mL (≈ 6.45 µM) with Staphylococcus aureus [3]; 1.25 µg/mL (≈ 3.23 µM) with Staphylococcus aureus [4]; 0.0195 µg/mL (≈ 0.0503 µM) in the experiment on Staphylococcus aureus [5]; 20 µg/mL (≈ 51.6 µM) against Staphylococcus aureus [6].
In the case of `CCc1nc(N)nc(N)c1C#C[C@H](C)c1cc(OC)cc(-c2ccncc2)c1`, the MIC against Staphylococcus aureus [1] was 40 µg/mL (≈ 107 µM); in the experiment on Staphylococcus aureus [2], 0.625 µg/mL (≈ 1.67 µM); with Staphylococcus aureus [3] it was 0.625 µg/mL (≈ 1.67 µM); with Staphylococcus aureus [4], 0.625 µg/mL (≈ 1.67 µM); with Staphylococcus aureus [5], 0.0391 µg/mL (≈ 0.105 µM); in the experiment with Staphylococcus aureus [6], 20 µg/mL (≈ 53.6 µM).
Take `CCc1nc(N)nc(N)c1C#CC(C)c1cc2c(c(-c3ccncc3)c1)OCO2` (centres undefined): the MIC against Staphylococcus aureus [1] came to 40 µg/mL (≈ 103 µM); against Staphylococcus aureus [2] it was 5 µg/mL (≈ 12.9 µM); against Staphylococcus aureus [3], 5 µg/mL (≈ 12.9 µM); with Staphylococcus aureus [4], 1.25 µg/mL (≈ 3.23 µM); against Staphylococcus aureus [5], 0.0781 µg/mL (≈ 0.202 µM); against Staphylococcus aureus [6] it was 40 µg/mL (≈ 103 µM).
`CCc1nc(N)nc(N)c1C#CCc1cc(OC)c(OC)c(-c2ccncc2)c1`: the MIC in the experiment with Staphylococcus aureus [1] came out at 20 µg/mL (≈ 51.4 µM); against Staphylococcus aureus [2], 0.625 µg/mL (≈ 1.6 µM); in the experiment with Staphylococcus aureus [3] it was 0.625 µg/mL (≈ 1.6 µM); with Staphylococcus aureus [4], 0.625 µg/mL (≈ 1.6 µM); against Staphylococcus aureus [5], 0.0195 µg/mL (≈ 0.0501 µM); in the experiment on Staphylococcus aureus [6] it was 40 µg/mL (≈ 103 µM).
Consider `CCc1nc(N)nc(N)c1C#C[C@@H](C)c1cc(-c2ccncc2)ccc1OC`, for which the MIC worked out at 10 µg/mL (≈ 26.8 µM) with Staphylococcus aureus [1]; 0.625 µg/mL (≈ 1.67 µM) with Staphylococcus aureus [2]; 1.25 µg/mL (≈ 3.35 µM) in the experiment with Staphylococcus aureus [3]; 1.25 µg/mL (≈ 3.35 µM) in the experiment with Staphylococcus aureus [4]; 0.0195 µg/mL (≈ 0.0522 µM) against Staphylococcus aureus [5]; 20 µg/mL (≈ 53.6 µM) against Staphylococcus aureus [6].
